{"data": "Assay results pooled from the literature", "target": "STE20-like serine/threonine-protein kinase (SLK, Homo sapiens, UniProt Q9H2G2)", "note": "Lines come from different studies, so protocols differ."}
{"SMILES": "Cn1c2c(Cl)c(Cl)ccc2c2cn[nH]c(=O)c21", "effect on": "thermal stability", "method": "DSF", "concentration": "10 µM", "measurement": "ΔTm", "result": "0.4 °C"}
{"SMILES": "CNC(=O)c1cc(Oc2ccc(NC(=O)Nc3ccc(Cl)c(C(F)(F)F)c3)cc2)ccn1", "effect on": "cell-free assay", "concentration": "0.5 µM", "measurement": "remaining signal", "result": "96.8%"}
{"SMILES": "Cn1nc(C(=O)NCc2ccc(C(=O)O)cc2)cc1-c1ccc2[nH]ccc2c1", "effect on": "cell-free assay", "method": "competition with immobilised ligand", "concentration": "0.1 µM", "measurement": "remaining binding", "result": "65%"}
{"SMILES": "O=C(Nc1cnn(-c2csc(C(=O)NC3COC3)c2)c1)Nc1ccccc1Cl", "effect on": "enzyme activity", "mode": "inhibitor", "concentration": "5 µM", "measurement": "remaining activity", "result": "89.7%"}
{"SMILES": "CC1(C)NC(=O)c2[nH]c3c(Cl)c(Cl)ccc3c2C1C#N (stereo not shown)", "effect on": "thermal stability", "method": "DSF", "concentration": "10 µM", "measurement": "ΔTm", "result": "-0.5 °C"}
{"SMILES": "COc1cc(-c2cc(-c3ccc(N4CCNCC4)cc3)cnc2C)cc(OC)c1OC", "effect on": "enzyme activity", "mode": "inhibitor", "concentration": "1 µM", "measurement": "inhibition", "result": "43%"}
{"SMILES": "COc1cc(Nc2c(C#N)cnc3cc(OCCCN4CCN(C)CC4)c(OC)cc23)c(Cl)cc1Cl", "effect on": "cell-free assay", "concentration": "0.5 µM", "measurement": "remaining signal", "result": "21.6%"}
{"SMILES": "CCN1CCN(Cc2ccc(NC(=O)c3ccc(C)c(Oc4ccnc5[nH]ccc45)c3)cc2C(F)(F)F)CC1", "effect on": "target engagement in cells", "mode": "inhibitor", "method": "chemoproteomics", "cells": "Huh-7", "concentration": "1 µM", "measurement": "inhibition", "result": "-70.4%"}
{"SMILES": "COc1cc(Cl)c(C(=O)N[C@@H](CN[C@H]2CC[C@@H](N)CC2)Cc2ccc(C#N)cc2)cc1-c1ccc(CN[C@H](C)c2ccc(C)cc2)o1", "effect on": "enzyme activity", "mode": "inhibitor", "concentration": "1 µM", "measurement": "remaining activity", "result": "95%"}
{"SMILES": "CC/C(=N\\NC(=O)NCc1cccc(O)c1)c1ccc(O)c(C)c1O", "effect on": "enzyme activity", "mode": "inhibitor", "concentration": "0.1 µM", "measurement": "inhibition", "result": "4%"}
{"SMILES": "Cn1c2c(c3ccc(Cl)c(Cl)c31)C(C#N)C1(CCOCC1)NC2=O (stereo not shown)", "effect on": "thermal stability", "method": "DSF", "concentration": "10 µM", "measurement": "ΔTm", "result": "-0.4 °C"}
{"SMILES": "CN1CCN(c2cnc3c(C4CCN(C(=O)c5ccc(OC(F)(F)F)cc5N)CC4)ncnc3c2)CC1", "effect on": "cell-free assay", "method": "competition with immobilised ligand", "concentration": "1 µM", "measurement": "remaining binding", "result": "96%"}
{"SMILES": "CCN(CC)CCNC(=O)c1c(C)[nH]c(/C=C2\\C(=O)Nc3ccc(F)cc32)c1C", "effect on": "cell-free assay", "concentration": "0.5 µM", "measurement": "remaining signal", "result": "63.8%"}
{"SMILES": "CC1=C(C#N)C(c2ccc3c(c2)c(NC(=O)c2ccccc2C)nn3C)C(C#N)=C(C)N1", "effect on": "cell-free assay", "method": "competition with immobilised ligand", "concentration": "1 µM", "measurement": "remaining binding", "result": "88%"}
{"SMILES": "CCOc1cc(-c2nncn2C)ccc1Nc1ncc2cc(C)nc(NCC(C)(C)C)c2n1", "effect on": "cell-free assay", "method": "TR-FRET", "concentration": "1 µM", "measurement": "inhibition", "result": "≤ 15%"}
{"SMILES": "O=C(O)c1cc(-c2ccc(C3CCNCC3)cc2)c2ccc(-c3ccc(C(F)(F)F)cc3)cc2c1", "effect on": "cell-free assay", "method": "competition with immobilised ligand", "concentration": "1 µM", "measurement": "remaining binding", "result": "100%"}
{"SMILES": "CC(C)(C)c1nc(-c2cccc(NS(=O)(=O)c3c(F)cccc3F)c2F)c(-c2ccnc(N)n2)s1", "effect on": "enzyme activity", "mode": "inhibitor", "method": "radiometric", "concentration": "1 µM", "measurement": "remaining activity", "result": "90%"}
{"SMILES": "Cc1c(C(=O)O)cc(-c2ccc(C3CCNCC3)cc2)c2ccc(-c3ccc(C(F)(F)F)cc3)cc12", "effect on": "binding", "method": "competition with immobilised ligand", "concentration": "1 µM", "measurement": "remaining binding", "result": "100%"}
{"SMILES": "Cc1ccc(C(=O)Nc2ccc(CN3CCN(C)CC3)c(C(F)(F)F)c2)cc1C#Cc1cnc2cccnn12", "effect on": "enzyme activity", "mode": "inhibitor", "concentration": "23.5 nM", "measurement": "remaining activity", "result": "7%"}
{"SMILES": "O=C(N1CCS(=O)(=O)CC1)N1C[C@H](c2ccc(OC(F)(F)F)cc2)C[C@H](c2nc(C3CC3)no2)C1", "effect on": "cell-free assay", "method": "competition with immobilised ligand", "concentration": "1 µM", "measurement": "remaining binding", "result": "100%"}
{"SMILES": "Cn1c2c(Cl)c(Cl)ccc2c2cc[nH]c(=O)c21", "effect on": "thermal stability", "method": "DSF", "concentration": "10 µM", "measurement": "ΔTm", "result": "0.2 °C"}
{"SMILES": "O=C1CCc2cc(Nc3cc(OC4CCOCC4)c([N+](=O)[O-])cc3Cl)ccc2N1", "effect on": "cell-free assay", "method": "competition with immobilised ligand", "concentration": "1 µM", "measurement": "remaining binding", "result": "100%"}
{"SMILES": "Cc1ccc(NC(=O)c2ccc(CN3CCN(C)CC3)cc2)cc1Nc1nc(-c2cccnc2)cs1", "effect on": "cell-free assay", "concentration": "0.5 µM", "measurement": "remaining signal", "result": "92.4%"}
{"SMILES": "CN(C)CC#Cc1ccc(OCCCc2sc(N3CCc4cccc(C(=O)Nc5nc6ccccc6s5)c4C3)nc2C(=O)O)c(F)c1", "effect on": "cell-free assay", "method": "competition with immobilised ligand", "concentration": "1 µM", "measurement": "remaining binding", "result": "100%"}
{"SMILES": "COc1cc2nccc(Oc3ccc(NC(=O)Nc4ccc(F)cc4F)c(F)c3)c2cc1OC", "effect on": "thermal stability", "method": "DSF", "concentration": "10 µM", "measurement": "ΔTm", "result": "5 to 10 °C"}
